In brackets after ≈: the same amount, converted by molar mass.
Key:
[1] = Aqueous solubility of compound in simulated intestinal fluid at pH 7 by HPLC method; format: physicochemical
[2] = Clearance in rat at 1 mg/kg, iv; format: ADME, organism-based; conditions: in vivo
[3] = AUC in dog at 5 mg/kg, po; format: ADME, organism-based, Canis lupus familiaris; design: dose 5 mg/kg; conditions: in vivo
[4] = Oral bioavailability in rat at 5 mg/kg; format: ADME, organism-based; conditions: in vivo
Summary of the method: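 Oral dosing in rats; vehicle 0.1% CMC/0.2% Tween-80.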

[5] = Half life in human at 10 to 120 mg administered orally using tablet form of sample; format: ADME; conditions: in vivo, po, dose 10-120 mg
Summary of the method: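 Phase I single ascending dose study in healthy volunteers; oral tablet at 10 mg escalating through a 120 mg cohort; plasma pharmacokinetics followed, median t1/2 reported per cohort.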

[6] = Toxicity in Sprague-Dawley rat assessed as effect on clinical pathology measured up to 13 weeks; conditions: in vivo, 2184 h
Summary of the method: (§1)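 GLP toxicity studies lasting up to 13 weeks, run in Sprague-Dawley rats and cynomolgus monkeys.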

[7] = Toxicity in cynomolgus monkey assessed as effect on cardiovascular system administered as single dose; design: species or system Macaca fascicularis; conditions: in vivo
Summary of the method: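 Single-dose cardiovascular safety study in cynomolgus monkeys.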

[8] = Volume of distribution at steady state in rat at 1 mg/kg, iv; format: ADME, organism-based; conditions: in vivo, read-out: Vdss
Summary of the method: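 Intravenous dosing at 1 mg/kg in male SD rats, measured in triplicate; vehicle 40% NMP solution. Clearance expressed as %Qh.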

[9] = Oral bioavailability in cynomolgus monkey at 5 mg/kg; format: ADME, organism-based, Macaca fascicularis; conditions: in vivo
[10] = Toxicity in cynomolgus monkey measured up to 13 weeks; design: species or system Macaca fascicularis; conditions: in vivo; summary of the method: as §1
[11] = Toxicity in Sprague-Dawley rat assessed as effect on respiratory system administered as single dose; conditions: in vivo
Summary of the method: (§2)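 Single-dose CNS and respiratory safety studies in rats.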

Cytochrome P450 2C19 = Cytochrome P450 2C19 (Homo sapiens, UniProt P33261); test: Inhibition of CYP2C19 in human liver microsomes using S-mephenytoin as substrate measured after 30 mins in presence of NADPH by LC-MS/MS analysis; format: ADME
Chain of Cytochrome P450 2C19 (P33261 whole entry): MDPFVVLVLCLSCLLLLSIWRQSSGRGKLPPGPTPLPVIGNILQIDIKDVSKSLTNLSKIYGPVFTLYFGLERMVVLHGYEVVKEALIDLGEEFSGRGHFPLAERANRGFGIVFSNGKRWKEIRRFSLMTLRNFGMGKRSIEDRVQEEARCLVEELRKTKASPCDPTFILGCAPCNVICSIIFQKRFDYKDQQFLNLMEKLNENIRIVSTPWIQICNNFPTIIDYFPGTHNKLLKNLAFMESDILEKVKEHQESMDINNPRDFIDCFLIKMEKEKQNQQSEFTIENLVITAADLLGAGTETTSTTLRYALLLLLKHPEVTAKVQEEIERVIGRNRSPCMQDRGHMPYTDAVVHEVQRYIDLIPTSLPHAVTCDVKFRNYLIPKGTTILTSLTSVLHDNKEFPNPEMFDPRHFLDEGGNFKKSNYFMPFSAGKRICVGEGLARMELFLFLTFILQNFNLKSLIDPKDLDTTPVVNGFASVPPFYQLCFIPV

[12] = Protein binding in rat plasma assessed as unbound fraction; format: ADME, cell-free
[13] = Cmax in cynomolgus monkey at 5 mg/kg, po; format: ADME, organism-based, Macaca fascicularis; design: route oral, dose 5 mg/kg; conditions: in vivo
Cytochrome P450 2D6 = Cytochrome P450 2D6 (Homo sapiens, UniProt P10635); test: Inhibition of CYP2D6 in human liver microsomes using dextromethorphan as substrate measured after 15 mins in presence of NADPH by LC-MS/MS analysis; format: ADME
Chain of Cytochrome P450 2D6 (P10635 whole entry): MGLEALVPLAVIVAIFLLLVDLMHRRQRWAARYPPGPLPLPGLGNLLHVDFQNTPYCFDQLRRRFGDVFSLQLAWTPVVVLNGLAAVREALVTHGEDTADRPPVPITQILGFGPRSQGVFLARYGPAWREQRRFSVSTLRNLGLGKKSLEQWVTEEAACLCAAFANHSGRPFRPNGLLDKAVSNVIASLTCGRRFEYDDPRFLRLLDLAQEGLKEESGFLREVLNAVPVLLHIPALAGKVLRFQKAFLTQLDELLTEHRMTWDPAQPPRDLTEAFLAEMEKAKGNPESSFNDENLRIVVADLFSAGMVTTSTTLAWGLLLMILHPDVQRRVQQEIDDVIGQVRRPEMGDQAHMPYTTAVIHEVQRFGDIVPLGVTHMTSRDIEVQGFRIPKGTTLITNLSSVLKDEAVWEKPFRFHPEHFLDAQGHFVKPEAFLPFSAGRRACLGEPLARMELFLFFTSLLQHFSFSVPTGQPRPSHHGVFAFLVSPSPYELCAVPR

Cytochrome P450 2C9 = Cytochrome P450 2C9 (Homo sapiens, UniProt P11712); test: Inhibition of CYP2C9 in human liver microsomes using tolbutamide as substrate measured after 15 mins in presence of NADPH by LC-MS/MS analysis; format: ADME
Chain of Cytochrome P450 2C9 (P11712 whole entry): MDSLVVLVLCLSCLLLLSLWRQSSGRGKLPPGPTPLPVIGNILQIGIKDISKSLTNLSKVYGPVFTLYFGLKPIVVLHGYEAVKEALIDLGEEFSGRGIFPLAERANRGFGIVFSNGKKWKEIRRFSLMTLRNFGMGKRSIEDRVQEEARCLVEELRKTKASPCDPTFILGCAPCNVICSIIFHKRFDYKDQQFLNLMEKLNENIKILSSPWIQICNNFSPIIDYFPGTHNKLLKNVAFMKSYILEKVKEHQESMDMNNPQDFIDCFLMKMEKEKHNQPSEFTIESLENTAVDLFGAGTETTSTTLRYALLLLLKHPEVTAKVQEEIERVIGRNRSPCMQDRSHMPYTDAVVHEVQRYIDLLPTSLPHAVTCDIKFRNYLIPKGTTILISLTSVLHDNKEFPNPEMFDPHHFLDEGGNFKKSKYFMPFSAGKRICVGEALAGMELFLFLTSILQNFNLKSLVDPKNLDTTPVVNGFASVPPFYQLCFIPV

[14] = Clearance in cynomolgus monkey at 1 mg/kg, iv; format: ADME, organism-based, Macaca fascicularis; conditions: in vivo
[15] = Tmax in human at 10 to 120 mg administered orally using tablet form of sample; format: ADME; conditions: in vivo, po, dose 10-120 mg
Summary of the method: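 Single ascending oral tablet doses from 10 mg up to 120 mg given to healthy volunteers; plasma concentration followed over time after dosing.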

Cytochrome P450 1A2 = target: T1, Cytochrome P450 1A2 (Homo sapiens, UniProt P05177); test: Inhibition of CYP1A2 in human liver microsomes using phenacetin as substrate measured after 15 mins in presence of NADPH by LC-MS/MS analysis; format: ADME
T1 sequence (P05177 whole entry): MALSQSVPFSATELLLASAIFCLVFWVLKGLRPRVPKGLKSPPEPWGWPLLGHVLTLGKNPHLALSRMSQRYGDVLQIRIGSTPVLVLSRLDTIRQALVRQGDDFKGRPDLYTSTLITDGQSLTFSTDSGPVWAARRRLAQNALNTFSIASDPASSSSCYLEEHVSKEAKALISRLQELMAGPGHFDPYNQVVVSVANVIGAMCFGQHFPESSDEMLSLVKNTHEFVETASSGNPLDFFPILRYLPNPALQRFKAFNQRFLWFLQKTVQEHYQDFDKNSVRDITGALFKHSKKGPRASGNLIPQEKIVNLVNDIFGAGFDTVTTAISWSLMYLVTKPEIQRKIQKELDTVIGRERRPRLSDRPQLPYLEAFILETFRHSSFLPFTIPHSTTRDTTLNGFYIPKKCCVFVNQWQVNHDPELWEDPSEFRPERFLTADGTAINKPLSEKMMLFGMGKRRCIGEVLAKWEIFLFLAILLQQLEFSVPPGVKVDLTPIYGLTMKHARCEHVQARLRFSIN

[16] = AUC in cynomolgus monkey at 5 mg/kg, po; format: ADME, organism-based, Macaca fascicularis; design: dose 5 mg/kg; conditions: in vivo
[17] = Toxicity in cynomolgus monkey assessed as effect on food consumption measured up to 13 weeks; design: species or system Macaca fascicularis; conditions: in vivo, 2184 h; summary of the method: as §1
[18] = Toxicity in cynomolgus monkey assessed as change in body weight measured up to 13 weeks; design: species or system Macaca fascicularis; conditions: in vivo, 2184 h; summary of the method: as §1
[19] = Volume of distribution at steady state in dog at 1 mg/kg, iv; format: ADME, organism-based, Canis lupus familiaris; conditions: in vivo, read-out: Vdss
Summary of the method: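 Intravenous dosing at 1 mg/kg; vehicle 70:30 PEG-400:H2O solution.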

[20] = Toxicity in Sprague-Dawley rat assessed as effect on CNS administered as single dose; conditions: in vivo; summary of the method: as §2
Cytochrome P450 3A4 = Cytochrome P450 3A4 (Homo sapiens, UniProt P08684); test: Induction of CYP3A4 in human hepatocytes up to 50 uM; format: ADME, cell-based, Hepatocyte
Chain of Cytochrome P450 3A4 (P08684 whole entry): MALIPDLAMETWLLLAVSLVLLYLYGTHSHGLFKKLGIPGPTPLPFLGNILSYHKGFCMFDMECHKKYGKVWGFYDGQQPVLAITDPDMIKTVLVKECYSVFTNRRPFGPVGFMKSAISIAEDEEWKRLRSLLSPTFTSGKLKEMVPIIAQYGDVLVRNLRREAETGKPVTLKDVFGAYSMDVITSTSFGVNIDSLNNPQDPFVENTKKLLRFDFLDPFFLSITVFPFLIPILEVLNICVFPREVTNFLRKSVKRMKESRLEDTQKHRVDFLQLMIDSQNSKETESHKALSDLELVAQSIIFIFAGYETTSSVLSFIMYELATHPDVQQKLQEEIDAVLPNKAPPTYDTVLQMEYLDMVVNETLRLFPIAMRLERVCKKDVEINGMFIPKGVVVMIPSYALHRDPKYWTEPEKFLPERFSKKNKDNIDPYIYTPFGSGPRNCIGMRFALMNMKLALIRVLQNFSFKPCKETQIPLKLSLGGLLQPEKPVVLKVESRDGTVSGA
Summary of the method: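 Sandwich-cultured human hepatocytes exposed at concentrations up to 50 μM; induction of CYP1A2, 2B6 and 3A4 assessed.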

[21] = Stability in Beagle dog plasma assessed as parent compound remaining after 6 hrs; format: ADME, cell-free, Canis lupus familiaris; conditions: read-out: Stabilty
Summary of the method: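 Compound incubated in plasma for 6 hours, then percentage of parent compound remaining determined.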

[22] = Toxicity in cynomolgus monkey assessed as change in ECG measured up to 13 weeks; design: species or system Macaca fascicularis; conditions: in vivo, 2184 h; summary of the method: as §1
[23] = Lipophilicity, log D of compound at pH 7.4 by shake flask method; format: physicochemical; conditions: buffer
[24] = Cmax in rat at 5 mg/kg, po; format: ADME, organism-based; design: route oral, dose 5 mg/kg; conditions: in vivo
[25] = Clearance in cynomolgus monkey at 1 mg/kg, iv relative to hepatic blood flow; format: ADME, organism-based, Macaca fascicularis; conditions: in vivo
[26] = Toxicity in cynomolgus monkey assessed as effect on clinical pathology measured up to 13 weeks; design: species or system Macaca fascicularis; conditions: in vivo, 2184 h; summary of the method: as §1
[27] = Half life in cynomolgus monkey at 1 mg/kg, iv; format: ADME, organism-based, Macaca fascicularis; conditions: in vivo
[28] = Clearance in dog at 1 mg/kg, iv; format: ADME, organism-based, Canis lupus familiaris; conditions: in vivo
[29] = Half life in dog at 1 mg/kg, iv; format: ADME, organism-based, Canis lupus familiaris; conditions: in vivo
[30] = Drug metabolism in human liver microsomes assessed as N-demethylation; format: ADME, Microsome
[31] = Genotoxicity in Sprague-Dawley rat assessed as micronuclei formation by micronucleus assay; format: toxicity
Summary of the method: (§3)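 In vivo micronucleus test in Sprague-Dawley rats; bone marrow scored for micronuclei, clastogenic activity and disruption of the mitotic apparatus.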

[32] = Clearance in rat at 1 mg/kg, iv relative to hepatic blood flow; format: ADME, organism-based; conditions: in vivo
[33] = Toxicity in Sprague-Dawley rat assessed as effect on gross pathology measured up to 13 weeks; conditions: in vivo, 2184 h; summary of the method: as §1
[34] = Half life in rat at 1 mg/kg, iv; format: ADME, organism-based; conditions: in vivo
[35] = Toxicity in Sprague-Dawley rat assessed as histopathological changes measured up to 13 weeks; conditions: in vivo, 2184 h; summary of the method: as §1
[36] = target: Voltage-gated inwardly rectifying potassium channel KCNH2 (Homo sapiens, UniProt Q12809); test: Inhibition of human ERG by automated patch-clamp assay
Chain of Voltage-gated inwardly rectifying potassium channel KCNH2 (Q12809 whole entry): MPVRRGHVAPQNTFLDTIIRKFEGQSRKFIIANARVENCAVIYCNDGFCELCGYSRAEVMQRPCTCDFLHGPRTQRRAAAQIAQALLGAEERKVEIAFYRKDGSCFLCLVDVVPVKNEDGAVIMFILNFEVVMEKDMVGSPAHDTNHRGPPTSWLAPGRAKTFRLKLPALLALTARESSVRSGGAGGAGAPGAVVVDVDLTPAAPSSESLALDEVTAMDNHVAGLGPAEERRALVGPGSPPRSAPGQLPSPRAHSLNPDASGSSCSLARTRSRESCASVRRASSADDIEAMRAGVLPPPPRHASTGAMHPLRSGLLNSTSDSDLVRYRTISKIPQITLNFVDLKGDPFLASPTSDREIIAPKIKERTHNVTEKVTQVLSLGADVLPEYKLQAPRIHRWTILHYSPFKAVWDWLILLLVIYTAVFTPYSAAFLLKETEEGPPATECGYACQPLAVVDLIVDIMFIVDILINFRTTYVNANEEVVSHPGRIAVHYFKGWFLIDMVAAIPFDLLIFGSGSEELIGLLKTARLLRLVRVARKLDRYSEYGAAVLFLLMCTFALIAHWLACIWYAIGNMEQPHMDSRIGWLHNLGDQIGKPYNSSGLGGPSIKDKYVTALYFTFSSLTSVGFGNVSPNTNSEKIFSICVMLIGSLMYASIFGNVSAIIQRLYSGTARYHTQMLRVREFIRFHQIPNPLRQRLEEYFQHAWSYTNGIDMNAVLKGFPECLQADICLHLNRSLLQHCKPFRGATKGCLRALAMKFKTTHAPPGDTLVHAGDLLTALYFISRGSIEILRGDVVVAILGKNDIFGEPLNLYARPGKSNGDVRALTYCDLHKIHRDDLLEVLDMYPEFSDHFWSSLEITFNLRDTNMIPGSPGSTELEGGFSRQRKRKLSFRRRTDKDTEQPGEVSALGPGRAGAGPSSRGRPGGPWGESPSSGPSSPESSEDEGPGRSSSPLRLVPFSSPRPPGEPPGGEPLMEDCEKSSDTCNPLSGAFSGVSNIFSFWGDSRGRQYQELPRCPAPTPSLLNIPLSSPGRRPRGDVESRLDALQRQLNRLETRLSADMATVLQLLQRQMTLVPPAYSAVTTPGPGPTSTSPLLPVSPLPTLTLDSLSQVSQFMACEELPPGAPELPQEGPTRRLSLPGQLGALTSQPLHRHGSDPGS

[37] = Genotoxicity in Sprague-Dawley rat assessed as clastogenic activity by micronucleus assay; format: toxicity; summary of the method: as §3

## Cc1cc(-c2ccnc(Nc3cnn(C)c3)n2)ccc1CNC(=O)N1CC(OC(C)C)C1
[1]
  solubility: 1 µg/mL (≈ 2.3 µM)
[2]
  clearance: 3 mL/min/kg
[3]
  AUC: 1940 ng·h/mL
[4]
  bioavailability: 48%
[5]
  half-life: 6 h
[6]
  Activity: Non-Toxic
[7]
  Activity: Non-Toxic
[8]
  Vd: 0.2 L/kg
[9]
  bioavailability: 32%
[10]
  NOAEL at 2184 h: 100 mg/kg/day
[11]
  Activity: Non-Toxic
Cytochrome P450 2C19
  IC50: > 25 µM
[12]
  fraction unbound: 0.0128
[13]
  Cmax: 282 ng/mL
Cytochrome P450 2D6
  IC50: > 25 µM
Cytochrome P450 2C9
  IC50: > 25 µM
[14]
  clearance: 11 mL/min/kg
[15]
  Tmax: 0.9 h
Cytochrome P450 1A2
  IC50: > 25 µM
[16]
  AUC: 2350 ng·h/mL
[17]
  Activity: Non-Toxic
[18]
  Activity: Non-Toxic
[19]
  Vd: 1.2 L/kg
[20]
  Activity: Non-Toxic
Cytochrome P450 3A4
  Activity: Not Active
[21]
  remaining at 6 h: > 95%
[22]
  Activity: Non-Toxic
[23]
  logD: 2.92
[24]
  Cmax: 2920 ng/mL
[25]
  CL: 26%
[26]
  Activity: Non-Toxic
[27]
  half-life: 0.9 h
[28]
  clearance: 11 mL/min/kg
[29]
  half-life: 2.1 h
[30]
  Drug metabolism: Metabolite_Detected
[31]
  Activity: Non-Toxic
[32]
  CL: 6%
[33]
  Activity: Non-Toxic
[34]
  half-life: 1.2 h
[35]
  Activity: Non-Toxic
[36]
  IC50: > 50 µM
[37]
  Activity: Non-Toxic

From ChEMBL document CHEMBL4699451, “Discovery of BIIB068: A Selective, Potent, Reversible Bruton's Tyrosine Kinase Inhibitor as an Orally Efficacious Agent for Autoimmune Diseases” (J Med Chem, 2020)
